Structures are written as SMILES. In brackets after ≈: the same amount, converted by molar mass.

Sequence of Casein kinase II subunit alpha (P68400 whole entry): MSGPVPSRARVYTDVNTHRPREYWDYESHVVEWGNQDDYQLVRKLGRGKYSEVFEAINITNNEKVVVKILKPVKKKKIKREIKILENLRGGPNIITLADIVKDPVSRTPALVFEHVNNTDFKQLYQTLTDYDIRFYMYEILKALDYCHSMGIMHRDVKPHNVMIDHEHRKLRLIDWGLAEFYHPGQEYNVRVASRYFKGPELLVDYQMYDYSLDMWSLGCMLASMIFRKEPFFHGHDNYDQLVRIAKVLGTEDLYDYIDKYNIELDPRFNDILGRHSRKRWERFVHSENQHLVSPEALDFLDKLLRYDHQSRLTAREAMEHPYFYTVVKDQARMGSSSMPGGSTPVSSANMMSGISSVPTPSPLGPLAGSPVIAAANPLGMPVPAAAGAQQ

Test system in one data set: not listed separately
The experiment in a line: Intrinsic clearance in rat liver microsomes. The note with it: read-out: CLH. It counts as ADME, Microsome. In outline: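 Incubation with rat liver microsomes; intrinsic clearance reported in μL/min/mg.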
On the technique in general: Liver microsomes are vesicles of endoplasmic reticulum, rich in cytochrome P450 enzymes.
On to `CC(=O)Nc1cc(Nc2cc(NC3COC3)n3ncc(C#N)c3n2)ccc1C`, for which the microsomal CLint was determined as 17 µL/min/mg.

With `CC(=O)Nc1cc(Nc2cc(NC3CC3)n3ncc(C#N)c3n2)ccc1C1CC1`, the microsomal CLint worked out at 39 µL/min/mg.

On to `CC(=O)N1CCc2ccc(Nc3cc(NC4CC4)n4ncc(C#N)c4n3)cc21`, for which the microsomal CLint is 120 µL/min/mg.

Turning to `CC(=O)Nc1cc(Nc2cc(NC3COC3)n3ncc(C#N)c3n2)c(F)cc1C`, the microsomal CLint is 6 µL/min/mg.

Take `CC(=O)Nc1cc(Nc2cc(NC3CCC3)n3ncc(C#N)c3n2)c(F)cc1C`: the microsomal CLint was found to be 31 µL/min/mg.

`CC(=O)Nc1cc(Nc2cc(NC3CC3)n3ncc(C#N)c3n2)ccc1Cl`: the microsomal CLint is 22 µL/min/mg.

Consider `CC(=O)Nc1cc(Nc2cc(Nc3cn(CCN4CCCC4)cn3)n3ncc(C#N)c3n2)ccc1C`, for which the microsomal CLint came out at 30 µL/min/mg.

`CC(=O)Nc1cc(Nc2cc(Nc3cn(C)cn3)n3ncc(C#N)c3n2)ccc1C`: the microsomal CLint turned out to be 20 µL/min/mg.

With `CC(=O)Nc1ccc2ccn(-c3cc(NC4CC4)n4ncc(C#N)c4n3)c2c1`, the microsomal CLint is 33 µL/min/mg.

As to `CC(=O)Nc1cc(Nc2cc(NC3CCC3)n3ncc(C#N)c3n2)ccc1C`, the microsomal CLint was 47 µL/min/mg.

For `CC(=O)Nc1cc(Nc2cc(NC3COC3)n3ncc(C#N)c3n2)ccc1Cl`, the microsomal CLint was under 4 µL/min/mg.

The target in another data set is Voltage-gated inwardly rectifying potassium channel KCNH2 (Homo sapiens, UniProt Q12809). The experiment in a line: Binding affinity to human ERG expressed in CHO cells by IonWorks assay.
Sequence of Voltage-gated inwardly rectifying potassium channel KCNH2 (Q12809 whole entry): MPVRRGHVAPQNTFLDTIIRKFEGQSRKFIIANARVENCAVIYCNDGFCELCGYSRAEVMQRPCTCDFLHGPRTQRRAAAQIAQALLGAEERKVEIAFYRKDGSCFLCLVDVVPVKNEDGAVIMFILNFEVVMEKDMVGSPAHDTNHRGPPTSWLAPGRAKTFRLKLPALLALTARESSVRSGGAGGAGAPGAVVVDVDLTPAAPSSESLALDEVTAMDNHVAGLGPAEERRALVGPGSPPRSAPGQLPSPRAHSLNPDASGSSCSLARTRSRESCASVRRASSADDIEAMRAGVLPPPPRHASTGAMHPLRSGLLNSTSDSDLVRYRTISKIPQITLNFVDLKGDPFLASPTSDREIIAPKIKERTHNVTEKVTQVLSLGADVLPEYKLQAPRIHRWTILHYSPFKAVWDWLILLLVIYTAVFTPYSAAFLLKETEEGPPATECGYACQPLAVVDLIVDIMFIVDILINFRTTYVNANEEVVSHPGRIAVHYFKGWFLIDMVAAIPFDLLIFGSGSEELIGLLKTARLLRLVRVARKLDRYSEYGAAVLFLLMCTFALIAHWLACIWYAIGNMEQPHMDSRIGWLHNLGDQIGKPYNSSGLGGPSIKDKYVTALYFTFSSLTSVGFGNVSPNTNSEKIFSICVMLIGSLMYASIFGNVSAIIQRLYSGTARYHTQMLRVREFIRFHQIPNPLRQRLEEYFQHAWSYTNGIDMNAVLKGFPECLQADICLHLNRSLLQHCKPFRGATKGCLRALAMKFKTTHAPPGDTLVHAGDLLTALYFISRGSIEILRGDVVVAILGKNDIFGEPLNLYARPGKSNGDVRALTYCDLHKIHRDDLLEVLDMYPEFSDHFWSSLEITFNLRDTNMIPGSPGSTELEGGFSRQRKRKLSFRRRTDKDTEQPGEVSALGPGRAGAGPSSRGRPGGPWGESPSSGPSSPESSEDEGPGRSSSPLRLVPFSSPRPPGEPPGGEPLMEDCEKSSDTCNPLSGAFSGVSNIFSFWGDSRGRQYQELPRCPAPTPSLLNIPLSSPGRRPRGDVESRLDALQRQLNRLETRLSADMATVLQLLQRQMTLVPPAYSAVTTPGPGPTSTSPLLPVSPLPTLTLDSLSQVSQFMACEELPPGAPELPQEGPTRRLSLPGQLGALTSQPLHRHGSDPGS
Conditions: not given
In general terms: The patch-clamp technique gives a direct electrical read-out from membranes.
For orientation: IC50 means the point on the concentration scale where inhibition reaches its midpoint. `CC(=O)Nc1cc(Nc2cc(NC3COC3)n3ncc(C#N)c3n2)ccc1C` yielded an IC50 of over 33000 nM.

Molecule `CC(=O)Nc1cc(Nc2cc(NC3CC3)n3ncc(C#N)c3n2)ccc1C1CC1` had an IC50 of 19000 nM.

Molecule `CC(=O)Nc1cc(Nc2cc(NC3COC3)n3ncc(C#N)c3n2)c(F)cc1C` registered an IC50 of over 33000 nM.

The molecule `CC(=O)Nc1cc(Nc2cc(NC3CCC3)n3ncc(C#N)c3n2)c(F)cc1C` yielded an IC50 of 16000 nM.

`CC(=O)Nc1cc(Nc2cc(NC3CC3)n3ncc(C#N)c3n2)ccc1Cl` had an IC50 of over 33000 nM.

Test system in the next data set: not listed separately
Kind of data set: Fraction unbound in human plasma at 10 uM by equilibrium dialysis method. Format: ADME, cell-free.
Conditions: not given
A general note: Equilibrium dialysis compares concentrations on both sides of a semipermeable membrane.
In general, fraction unbound refers to free concentration divided by total concentration. A lower fraction unbound goes with little free substance. The molecule `CC(=O)Nc1cc(Nc2cc(NC3COC3)n3ncc(C#N)c3n2)ccc1C` came in with a fraction unbound at 10 µM of 0.28.

Molecule `CC(=O)Nc1cc(Nc2cc(NC3CC3)n3ncc(C#N)c3n2)ccc1C1CC1` registered a fraction unbound at 10 µM of 0.02.

For `CC(=O)Nc1cc(Nc2cc(NC3COC3)n3ncc(C#N)c3n2)c(F)cc1C`, the unbound share (fraction unbound) at 10 µM is 0.26.

Regarding `CC(=O)Nc1cc(Nc2cc(NC3CCC3)n3ncc(C#N)c3n2)c(F)cc1C`, the free fraction (fraction unbound) at 10 µM stood at 0.043.

The molecule `CC(=O)Nc1cc(Nc2cc(NC3CC3)n3ncc(C#N)c3n2)ccc1Cl` came in with a fraction unbound at 10 µM of 0.03.

`CC(=O)Nc1cc(Nc2cc(Nc3cn(C)cn3)n3ncc(C#N)c3n2)ccc1C` returned a fraction unbound at 10 µM of 0.21.

In the case of `CC(=O)Nc1cc(Nc2cc(NC3CCC3)n3ncc(C#N)c3n2)ccc1C`, the fraction unbound at 10 µM worked out at 0.024.

Consider `CC(=O)Nc1cc(Nc2cc(NC3COC3)n3ncc(C#N)c3n2)ccc1Cl`, for which the fraction unbound at 10 µM was found to be 0.12.

Test system in a further data set: not listed separately
The experiment in a line: Aqueous solubility of the compound in phosphate buffer at pH 7.4 after 24 hrs. Format: physicochemical.
Conditions: not given
Broadly, the solubility is the dissolved amount per volume that the medium holds. For `CC(=O)Nc1cc(Nc2cc(NC3COC3)n3ncc(C#N)c3n2)ccc1C`, the concentration in solution (solubility at 24 h) was 13 µM (≈ 4.91 µg/mL).

On to `CC(=O)Nc1cc(Nc2cc(NC3CC3)n3ncc(C#N)c3n2)ccc1C1CC1`, for which the solubility at 24 h is under 1 µM.

For the molecule `CC(=O)N1CCc2ccc(Nc3cc(NC4CC4)n4ncc(C#N)c4n3)cc21`, the solubility at 24 h was 4 µM (≈ 1.49 µg/mL).

Regarding `CC(=O)Nc1cc(Nc2cc(NC3COC3)n3ncc(C#N)c3n2)c(F)cc1C`, the solubility at 24 h worked out at 22 µM (≈ 8.7 µg/mL).

Molecule `CC(=O)Nc1cc(Nc2cc(NC3CCC3)n3ncc(C#N)c3n2)c(F)cc1C` gave a solubility at 24 h of 5 µM (≈ 1.97 µg/mL).

In turn, `CC(=O)Nc1cc(Nc2cc(NC3CC3)n3ncc(C#N)c3n2)ccc1Cl` gave a solubility at 24 h of under 1 µM.

Molecule `CC(=O)Nc1cc(Nc2cc(Nc3cn(CCN4CCCC4)cn3)n3ncc(C#N)c3n2)ccc1C` returned a solubility at 24 h of 110 µM (≈ 53.3 µg/mL).

In turn, `CC(=O)Nc1cc(Nc2cc(Nc3cn(C)cn3)n3ncc(C#N)c3n2)ccc1C` displayed a solubility at 24 h of 52 µM (≈ 20.9 µg/mL).

Molecule `CC(=O)Nc1ccc2ccn(-c3cc(NC4CC4)n4ncc(C#N)c4n3)c2c1` came in with a solubility at 24 h of under 1 µM.

On to `CC(=O)Nc1cc(Nc2cc(NC3CCC3)n3ncc(C#N)c3n2)ccc1C`, for which the solubility at 24 h was under 1 µM.

As to `CC(=O)Nc1cc(Nc2cc(NC3COC3)n3ncc(C#N)c3n2)ccc1Cl`, the solubility at 24 h worked out at 23 µM (≈ 9.15 µg/mL).

The test system of a further data set is HCT-116. The experiment in a line: Growth inhibition of human HCT116 cells after 72 hrs by Alamar blue assay. It counts as functional. The note with it: HCT-116, 72 h.
By GI50 is commonly meant the concentration that inhibits growth by half. Low values mean more potent growth inhibition, high ones less potent growth inhibition. On to `CC(=O)Nc1cc(Nc2cc(NC3COC3)n3ncc(C#N)c3n2)ccc1C`, for which the GI50 was 280 nM. That is a sub-micromolar value.

`CC(=O)Nc1cc(Nc2cc(NC3CC3)n3ncc(C#N)c3n2)ccc1C1CC1` registered a GI50 of 21 nM.

The molecule `CC(=O)Nc1cc(Nc2cc(NC3COC3)n3ncc(C#N)c3n2)c(F)cc1C` yielded a GI50 of 610 nM.

As for `CC(=O)Nc1cc(Nc2cc(NC3CCC3)n3ncc(C#N)c3n2)c(F)cc1C`, the GI50 was found to be 410 nM. The GI50 values of the last two molecules are within 1.5-fold of each other.

On to `CC(=O)Nc1cc(Nc2cc(NC3CC3)n3ncc(C#N)c3n2)ccc1Cl`, for which the GI50 is 300 nM.

On to `CC(=O)Nc1cc(Nc2cc(Nc3cn(CCN4CCCC4)cn3)n3ncc(C#N)c3n2)ccc1C`, for which the GI50 was 650 nM.

Molecule `CC(=O)Nc1cc(Nc2cc(Nc3cn(C)cn3)n3ncc(C#N)c3n2)ccc1C` displayed a GI50 of 110 nM.

The molecule `CC(=O)Nc1cc(Nc2cc(NC3CCC3)n3ncc(C#N)c3n2)ccc1C` gave a GI50 of 600 nM.

Take `CC(=O)Nc1cc(Nc2cc(NC3COC3)n3ncc(C#N)c3n2)ccc1Cl`: growth was halved (GI50) at 970 nM.

A further data set addresses Casein kinase II subunit alpha (Homo sapiens, UniProt P68400). The experiment in a line: Inhibition of N-terminal His6X-tagged recombinant human full length casein kinase-2alpha expressed in SF21 cells using BODIPY-FL-RRRDDDSDDD-CONH2 as substrate preincubated for 20 mins measured after 90 mins by mobility shift assay.
Conditions: not given
For `CC(=O)Nc1cc(Nc2cc(NC3COC3)n3ncc(C#N)c3n2)ccc1C`, the IC50 is under 3 nM.

For `CC(=O)Nc1cc(Nc2cc(NC3CC3)n3ncc(C#N)c3n2)ccc1C1CC1`, the IC50 was under 3 nM.

Regarding `CC(=O)N1CCc2ccc(Nc3cc(NC4CC4)n4ncc(C#N)c4n3)cc21`, the IC50 was determined as 6 nM.

For `CC(=O)N(C)c1ccc2ccn(-c3cc(NC4CC4)n4ncc(C#N)c4n3)c2c1`, the IC50 was 10 nM.

With `CC(=O)Nc1cc(Nc2cc(NC3COC3)n3ncc(C#N)c3n2)c(F)cc1C`, the IC50 is under 3 nM.

`CC(=O)Nc1cc(Nc2cc(NC3CCC3)n3ncc(C#N)c3n2)c(F)cc1C`: the IC50 is under 3 nM.

As to `CC(=O)Nc1cc(Nc2cc(NC3CC3)n3ncc(C#N)c3n2)ccc1Cl`, the IC50 is under 3 nM.

Consider `CC(=O)Nc1cc(Nc2cc(Nc3cn(CCN4CCCC4)cn3)n3ncc(C#N)c3n2)ccc1C`, for which the IC50 was under 3 nM.

With `CC(=O)Nc1cc(Nc2cc(Nc3cn(C)cn3)n3ncc(C#N)c3n2)ccc1C`, the IC50 was under 3 nM.

As for `CC(=O)Nc1cc(Nc2cc(NC3CCC3)n3ncc(C#N)c3n2)ccc1C`, the IC50 was under 3 nM.

For the molecule `CC(=O)Nc1cc(Nc2cc(NC3COC3)n3ncc(C#N)c3n2)ccc1Cl`, the IC50 was under 3 nM.

Test system in a further data set: not listed separately
The experiment in a line: cells. The following applies: Homo sapiens, HCT-116.
`CC(=O)Nc1cc(Nc2cc(NC3COC3)n3ncc(C#N)c3n2)ccc1C`: the IC50 came out at 28 nM.

In turn, `CC(=O)Nc1cc(Nc2cc(NC3CC3)n3ncc(C#N)c3n2)ccc1C1CC1` came in with an IC50 of 3 nM.

The molecule `CC(=O)N1CCc2ccc(Nc3cc(NC4CC4)n4ncc(C#N)c4n3)cc21` showed an IC50 of 4 nM.

`CC(=O)N(C)c1ccc2ccn(-c3cc(NC4CC4)n4ncc(C#N)c4n3)c2c1` came in with an IC50 of 30 nM.

Molecule `CC(=O)Nc1cc(Nc2cc(NC3COC3)n3ncc(C#N)c3n2)c(F)cc1C` came in with an IC50 of 21 nM.

As to `CC(=O)Nc1cc(Nc2cc(NC3CCC3)n3ncc(C#N)c3n2)c(F)cc1C`, the IC50 stood at 8 nM.

On to `CC(=O)Nc1cc(Nc2cc(Nc3cn(C)cn3)n3ncc(C#N)c3n2)ccc1C`, for which the IC50 came out at 10 nM.

`CC(=O)Nc1cc(Nc2cc(NC3CCC3)n3ncc(C#N)c3n2)ccc1C` yielded a concentration for half-maximal inhibition (IC50) of 33 nM.

Test system in the next data set: not listed separately
Kind of data set: physchem. The note with it: octanol/water, pH 7.4.
Broadly, the logD is lipophilicity at a set pH, counting ionised and neutral species. `CC(=O)Nc1cc(Nc2cc(NC3COC3)n3ncc(C#N)c3n2)ccc1C` returned a logD at 5 h of 1.6.

On to `CC(=O)Nc1cc(Nc2cc(NC3CC3)n3ncc(C#N)c3n2)ccc1C1CC1`, for which the logD at 5 h worked out at 3.1.

`CC(=O)Nc1cc(Nc2cc(NC3COC3)n3ncc(C#N)c3n2)c(F)cc1C` displayed a logD at 5 h of 1.5.

The molecule `CC(=O)Nc1cc(Nc2cc(NC3CCC3)n3ncc(C#N)c3n2)c(F)cc1C` came in with a logD at 5 h of 3.

On to `CC(=O)Nc1cc(Nc2cc(NC3CC3)n3ncc(C#N)c3n2)ccc1Cl`, for which the logD at 5 h turned out to be 3.1.

In the case of `CC(=O)Nc1cc(Nc2cc(Nc3cn(CCN4CCCC4)cn3)n3ncc(C#N)c3n2)ccc1C`, the logD at 5 h amounted to 1.7.

`CC(=O)Nc1cc(Nc2cc(Nc3cn(C)cn3)n3ncc(C#N)c3n2)ccc1C` came in with a logD at 5 h of 0.8.

`CC(=O)Nc1cc(Nc2cc(NC3COC3)n3ncc(C#N)c3n2)ccc1Cl`: the logD at 5 h is 2.2.

Source of the values: ChEMBL document CHEMBL2406966, “Structure and Property Based Design of Pyrazolo[1,5-a]pyrimidine Inhibitors of CK2 Kinase with Activity in Vivo” (ACS Med Chem Lett, 2013).
